Assay results as given in ChEMBL document CHEMBL4190207, “Lignans from the Roots of Taxus wallichiana and Their α-Glucosidase Inhibitory Activities” (J Nat Prod, 2017).

Assay: Inhibition of Saccharomyces cerevisiae alpha-glucosidase using p-nitrophenyl-alpha-D-glucopyranoside as substrate after 30 mins
In short: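 Reaction started by adding 3 mM p-nitrophenyl-α-D-glucopyranoside and 0.2 U/mL α-glucosidase (both stock concentrations) in 0.01 M phosphate buffer, pH 7.0, to the sample solution. Incubated at 37 °C for 30 min, then stopped with 0.1 M Na2CO3. Activity read as absorbance at 401 nm. IC50 is the concentration giving 50% inhibition of enzyme activity. Acarbose was the positive control.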

Row | SMILES | IC50 [µM]
1 | COc1cc([C@H]2OC[C@@H]([C@@H](OC)c3ccc(O)c(OC)c3)[C@H]2CO)ccc1O (relative stereo) | 42.9
2 | COc1cc(C[C@H]2COC(=O)[C@@H]2Cc2ccc(O)c(OC)c2)ccc1O [MATAIRESINOL] | 175
3 | COc1cc([C@H]2c3cc(O)c(OC)cc3C[C@H]3[C@@H](OC)OC[C@H]23)ccc1O | 38.8
4 | COc1cc2c(cc1O)C1c3cc(O)c(O)cc3C(=O)C(C2)C1CO (stereo unspecified) | 135
5 | COc1cc(C[C@H]2[C@@H](OC)OC[C@@H]2[C@H](OC)c2ccc(O)c(OC)c2)ccc1O | 133
6 | COc1cc2c(cc1O)C1c3cc(OC)c(O)cc3C(=O)C(C2)C1CO (stereo unspecified) | 52.2
7 | COc1cc([C@H]2c3cc(O)c(OC)cc3C[C@H]3[C@H](OC)OC[C@H]23)ccc1O | 35.3
8 | C[C@H]1O[C@H](O[C@H]2[C@H](O)[C@@H](O)[C@@H](O[C@H]3[C@H](O)[C@@H](O)C(O)O[C@@H]3CO)O[C@@H]2CO)[C@H](O)[C@@H](O)[C@@H]1N[C@H]1C=C(CO)[C@@H](O)[C@H](O)[C@H]1O (stereo partly specified) [ACARBOSE] | 215
9 | COc1cc([C@H]2c3cc(O)c(OC)cc3C[C@H]3C(=O)OC[C@H]23)ccc1O [ALPHA-CONIDENDRIN] | 194
10 | COc1cc([C@@H](OC)[C@@H]2CO[C@H](c3ccc(O)c(OC)c3)[C@@H]2CO)ccc1O (relative stereo) | 170
11 | COc1cc(C[C@H]2C(=O)OC[C@@H]2C(=O)c2ccc(O)c(OC)c2)ccc1O | 79.1
